# Measured values taken from ChEMBL document CHEMBL3351814, “Discovery of selective hexapeptide agonists to human neuromedin U receptors types 1 and 2” (J Med Chem, 2014).
# Calls of active or inactive are those of the source. No cut-off for these calls is given here. Where a SMILES comes first, the peptide text is derived from it. [ ]: non-standard residue; d: D form. The star is where a group is joined. Quinoline(6-carbonyl) = O=C(c1ccc2ncccc2c1)*; Propanoyl(3-(3-pyridyl)) = O=C(CCc1cccnc1)*; Acetyl(pyridin-2-yl) = O=C(Cc1ccccn1)*; 1Nal = N[C@@H](Cc1cccc2ccccc12)C(=O)O; Propanoyl(3-cHex) = O=C(CCC1CCCCC1)*; Acetyl(3-pyridyl) = O=C(Cc1cccnc1)*; Acetyl(4-pyridyl) = O=C(Cc1ccncc1)*; Hydrocinnamoyl = O=C(CCc1ccccc1)*; Quinaldoyl = O=C(c1ccc2ccccc2n1)*; hArg = N=C(N)NCCCC[C@H](N)C(=O)O; hPhe = N[C@@H](CCc1ccccc1)C(=O)O; Tic = O=C(O)[C@@H]1Cc2ccccc2CN1; Phg = N[C@H](C(=O)O)c1ccccc1; Pip = O=C(O)[C@@H]1CCCCN1; Dab = NCC[C@H](N)C(=O)O; Nva = CCC[C@H](N)C(=O)O; Dap = NC[C@H](N)C(=O)O; PhAc = O=C(Cc1ccccc1)*; X1 = O=C(Cn1ccnc1)*
# How the values were obtained:
# Format in all cases: functional, cell-based
# Neuromedin-U receptor 1 = biological target: T1, Neuromedin-U receptor 1 (Mus musculus, UniProt O55040); test: Agonist activity at mouse NMUR1 expressed in HEK293 cells by calcium mobilization assay
# T1 sequence (O55040 whole entry): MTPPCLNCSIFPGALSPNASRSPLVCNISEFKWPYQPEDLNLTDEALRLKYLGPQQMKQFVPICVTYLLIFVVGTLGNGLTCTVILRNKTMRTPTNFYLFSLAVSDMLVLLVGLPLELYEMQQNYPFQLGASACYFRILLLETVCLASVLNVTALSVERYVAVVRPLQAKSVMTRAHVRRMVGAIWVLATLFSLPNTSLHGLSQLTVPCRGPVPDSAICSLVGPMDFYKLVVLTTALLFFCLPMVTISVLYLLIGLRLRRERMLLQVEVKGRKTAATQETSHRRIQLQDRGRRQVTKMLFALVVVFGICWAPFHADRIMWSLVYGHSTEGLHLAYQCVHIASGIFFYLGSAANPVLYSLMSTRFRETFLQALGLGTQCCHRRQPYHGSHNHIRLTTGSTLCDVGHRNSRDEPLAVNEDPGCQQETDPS
# Neuromedin-U receptor 2 [1] = biological target: Neuromedin-U receptor 2 (Mus musculus, UniProt Q8BZ39); test: Agonist activity at mouse NMUR2 expressed in HEK293 cells by calcium mobilization assay
# Chain of Neuromedin-U receptor 2 (Mus musculus, UniProt Q8BZ39) (Q8BZ39 whole entry): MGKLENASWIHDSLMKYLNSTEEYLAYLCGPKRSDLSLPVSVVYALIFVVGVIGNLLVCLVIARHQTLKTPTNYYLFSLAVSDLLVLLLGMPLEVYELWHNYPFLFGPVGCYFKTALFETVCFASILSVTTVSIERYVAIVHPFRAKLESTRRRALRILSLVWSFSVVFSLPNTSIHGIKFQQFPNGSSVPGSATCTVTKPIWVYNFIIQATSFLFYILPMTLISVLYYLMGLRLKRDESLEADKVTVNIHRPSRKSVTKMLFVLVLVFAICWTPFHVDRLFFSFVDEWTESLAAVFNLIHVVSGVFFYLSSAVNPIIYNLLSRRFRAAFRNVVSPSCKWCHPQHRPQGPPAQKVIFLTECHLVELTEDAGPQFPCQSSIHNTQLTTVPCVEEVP
# [2] = biological target: T2, Neuromedin-U receptor 1 (Homo sapiens) (UniProt Q9HB89); test: Agonist activity at human NMUR1 expressed in HEK293 cells at 1 to 100 nM by calcium mobilization assay relative to NMU
# T2 sequence (whole entry): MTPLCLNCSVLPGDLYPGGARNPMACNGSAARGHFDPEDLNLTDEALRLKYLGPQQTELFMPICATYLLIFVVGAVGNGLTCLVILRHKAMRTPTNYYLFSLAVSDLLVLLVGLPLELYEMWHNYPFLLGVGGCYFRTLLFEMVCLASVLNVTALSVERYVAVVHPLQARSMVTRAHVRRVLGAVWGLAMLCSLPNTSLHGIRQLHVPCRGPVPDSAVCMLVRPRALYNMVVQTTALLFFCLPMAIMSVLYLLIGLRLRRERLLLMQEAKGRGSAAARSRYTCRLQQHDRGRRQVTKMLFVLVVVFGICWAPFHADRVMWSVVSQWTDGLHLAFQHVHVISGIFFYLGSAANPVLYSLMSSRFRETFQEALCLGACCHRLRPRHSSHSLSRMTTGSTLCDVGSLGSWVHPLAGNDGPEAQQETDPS
# Summary of the method: (§1)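 HEK293 cells transiently transfected with human NMUR1 or NMUR2 plasmid (FuGENE6), reseeded 18 h post-transfection at 4.0 × 10^4 cells/well on poly-D-lysine. After 18 h, loaded 40 min with 4 μM Fluo-4-AM in HBSS/HEPES/probenecid buffer pH 7.4 with 1% FCS, then washed. Peptides in buffer with 0.05% BSA and 0.001% Triton X-100. Maximal FLIPR signal expressed as % of hNMU at 1000 nM.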
# Neuromedin-U receptor 2 [3] = biological target: Neuromedin-U receptor 2 (Homo sapiens, UniProt Q9GZQ4); test: Agonist activity at human NMUR2 expressed in HEK293 cells at 1 to 100 nM by calcium mobilization assay relative to NMU; summary of the method: as §1
# Chain of Neuromedin-U receptor 2 (Homo sapiens, UniProt Q9GZQ4) (Q9GZQ4 whole entry): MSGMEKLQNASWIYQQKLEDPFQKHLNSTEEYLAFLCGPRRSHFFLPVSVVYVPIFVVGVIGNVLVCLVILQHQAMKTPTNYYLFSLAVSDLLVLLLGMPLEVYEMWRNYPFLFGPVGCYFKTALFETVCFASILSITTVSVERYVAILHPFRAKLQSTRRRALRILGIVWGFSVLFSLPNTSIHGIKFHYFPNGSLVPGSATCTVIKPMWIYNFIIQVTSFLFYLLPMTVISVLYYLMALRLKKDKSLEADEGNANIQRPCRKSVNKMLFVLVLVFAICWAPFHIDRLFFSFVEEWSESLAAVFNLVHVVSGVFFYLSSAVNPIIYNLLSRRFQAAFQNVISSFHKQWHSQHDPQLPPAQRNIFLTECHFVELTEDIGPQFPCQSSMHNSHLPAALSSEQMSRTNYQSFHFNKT
Compound,Activity [2],Activity (Neuromedin-U receptor 2 [3]),EC50 (Neuromedin-U receptor 1) [nM],EC50 (Neuromedin-U receptor 2 [1]) [nM]
CC(C)C[C@H](NC(=O)[C@H](Cc1ccccc1)NC(=O)[C@@H](N)Cc1ccc(O)cc1)C(=O)N[C@@H](Cc1ccccc1)C(=O)N[C@@H](CCCNC(=N)N)C(=O)N1CCC[C@H]1C(=O)N[C@@H](CCCNC(=N)N)C(=O)N[C@@H](CC(N)=O)C(N)=O,,,9.5,3
CC(C)C[C@H](NC(=O)[C@@H]1Cc2ccccc2CN1)C(=O)N[C@@H](Cc1ccccc1)C(=O)N[C@@H](CCCNC(=N)N)C(=O)N1CCC[C@H]1C(=O)N[C@@H](CCCNC(=N)N)C(=O)N[C@@H](CC(N)=O)C(N)=O (H-[Tic]LFRPRN-NH2),Active,Active,,
CC(C)C[C@H](NC(=O)CCc1ccccc1)C(=O)N[C@@H](Cc1ccccc1)C(=O)N[C@@H](CCCNC(=N)N)C(=O)N1CCC[C@H]1C(=O)N[C@@H](CCCNC(=N)N)C(=O)N[C@@H](C)C(N)=O (Hydrocinnamoyl-LFRPRA-NH2),inactive,inactive,,
CC(C)C[C@H](NC(=O)CCc1ccccc1)C(=O)N[C@@H](Cc1ccccc1)C(=O)N[C@@H](CCCNC(=N)N)C(=O)N1CCC[C@H]1C(=O)N[C@@H](CCCNC(=N)N)C(=O)N[C@@H](CC(=O)O)C(N)=O (Hydrocinnamoyl-LFRPRD-NH2),inactive,inactive,,
CC(C)C[C@H](NC(=O)CCc1ccccc1)C(=O)N[C@@H](Cc1ccccc1)C(=O)N[C@@H](CCCNC(=N)N)C(=O)N1CCC[C@H]1C(=O)N[C@@H](CCCNC(=N)N)C(=O)N[C@@H](CCC(N)=O)C(N)=O (Hydrocinnamoyl-LFRPRQ-NH2),inactive,inactive,,
CC(C)C[C@H](NC(=O)CCc1ccccc1)C(=O)N[C@@H](Cc1ccccc1)C(=O)N[C@@H](CCCNC(=N)N)C(=O)N1CCC[C@H]1C(=O)N[C@@H](CCCNC(=N)N)C(=O)N[C@@H](CCN)C(N)=O (Hydrocinnamoyl-LFRPR[Dab]-NH2),inactive,inactive,,
CC(C)C[C@H](NC(=O)CCc1ccccc1)C(=O)N[C@@H](Cc1ccccc1)C(=O)N[C@@H](CCCNC(=N)N)C(=O)N1CCCC[C@H]1C(=O)N[C@@H](CCCNC(=N)N)C(=O)N[C@@H](CC(N)=O)C(N)=O (Hydrocinnamoyl-LFR[Pip]RN-NH2),Active,Active,,
CC(C)C[C@H](NC(=O)CCc1ccccc1)C(=O)N[C@@H](Cc1ccc(O)cc1)C(=O)N[C@@H](CCCNC(=N)N)C(=O)N1CCC[C@H]1C(=O)N[C@@H](CCCNC(=N)N)C(=O)N[C@@H](CC(N)=O)C(N)=O (Hydrocinnamoyl-LYRPRN-NH2),inactive,inactive,,
CC(C)C[C@H](NC(=O)CCc1ccccc1)C(=O)N[C@@H](CCc1ccccc1)C(=O)N[C@@H](CCCNC(=N)N)C(=O)N1CCC[C@H]1C(=O)N[C@@H](CCCNC(=N)N)C(=O)N[C@@H](CC(N)=O)C(N)=O (Hydrocinnamoyl-L[hPhe]RPRN-NH2),inactive,inactive,,
CC(C)C[C@H](NC(=O)Cc1ccccc1)C(=O)N[C@@H](Cc1ccccc1)C(=O)N[C@@H](CCCNC(=N)N)C(=O)N1CCC[C@H]1C(=O)N[C@@H](CCCNC(=N)N)C(=O)N[C@@H](CC(N)=O)C(N)=O (PhAc-LFRPRN-NH2),Active,,,
N=C(N)NCCC[C@H](NC(=O)[C@@H]1CCCN1C(=O)[C@H](CCCNC(=N)N)NC(=O)[C@H](Cc1ccccc1)NC(=O)[C@H](Cc1ccccc1)NC(=O)c1ccc2ccccc2n1)C(=O)N[C@@H](CC(N)=O)C(N)=O (Quinaldoyl-FFRPRN-NH2),inactive,,,
N=C(N)NCCC[C@H](NC(=O)[C@@H]1CCCN1C(=O)[C@H](CCCNC(=N)N)NC(=O)[C@H](Cc1ccccc1)NC(=O)[C@H](Cc1ccccc1)NC(=O)Cc1ccccn1)C(=O)N[C@@H](CC(N)=O)C(N)=O ({Acetyl(pyridin-2-yl)}-FFRPRN-NH2),Active,,,
CC(C)C[C@H](NC(=O)CCc1cccnc1)C(=O)N[C@@H](Cc1ccccc1)C(=O)N[C@@H](CCCNC(=N)N)C(=O)N1CCC[C@H]1C(=O)N[C@@H](CCCNC(=N)N)C(=O)N[C@@H](CC(N)=O)C(N)=O ({Propanoyl(3-(3-pyridyl))}-LFRPRN-NH2),Active,,,
H-YFLFAPRN-NH2,,,2410,156

# The next lines start with results.
Activity [2],Activity (Neuromedin-U receptor 2 [3]),Compound,EC50 (Neuromedin-U receptor 1) [nM],EC50 (Neuromedin-U receptor 2 [1]) [nM]
inactive,inactive,CC(C)C[C@H](NC(=O)[C@H](CCCNC(=N)N)NC(=O)[C@@H]1CCCN1C(=O)[C@H](CCCNC(=N)N)NC(=O)[C@H](Cc1ccccc1)NC(=O)[C@H](CC(C)C)NC(=O)CCc1ccccc1)C(N)=O (Hydrocinnamoyl-LFRPRL-NH2),,
Active,Active,CC(C)C[C@H](NC(=O)CCc1ccccc1)C(=O)N[C@@H](Cc1ccccc1)C(=O)N[C@@H](CCCCNC(=N)N)C(=O)N1CCC[C@H]1C(=O)N[C@@H](CCCNC(=N)N)C(=O)N[C@@H](CC(N)=O)C(N)=O (Hydrocinnamoyl-LF[hArg]PRN-NH2),,
inactive,inactive,CC(C)C[C@H](NC(=O)CCc1ccccc1)C(=O)N[C@H](C(=O)N[C@@H](CCCNC(=N)N)C(=O)N1CCC[C@H]1C(=O)N[C@@H](CCCNC(=N)N)C(=O)N[C@@H](CC(N)=O)C(N)=O)c1ccccc1 (Hydrocinnamoyl-L[Phg]RPRN-NH2),,
Active,,N=C(N)NCCC[C@H](NC(=O)[C@@H]1CCCN1C(=O)[C@H](CCCNC(=N)N)NC(=O)[C@H](Cc1ccccc1)NC(=O)[C@H](Cc1ccccc1)NC(=O)Cn1ccnc1)C(=O)N[C@@H](CC(N)=O)C(N)=O (X1-FFRPRN-NH2),,
Active,,N=C(N)NCCC[C@H](NC(=O)[C@@H]1CCCN1C(=O)[C@H](CCCNC(=N)N)NC(=O)[C@H](Cc1ccccc1)NC(=O)[C@H](Cc1ccccc1)NC(=O)Cc1cccnc1)C(=O)N[C@@H](CC(N)=O)C(N)=O ({Acetyl(3-pyridyl)}-FFRPRN-NH2),,
Active,,N=C(N)NCCC[C@H](NC(=O)[C@@H]1CCCN1C(=O)[C@H](CCCNC(=N)N)NC(=O)[C@H](Cc1ccccc1)NC(=O)[C@H](Cc1ccccc1)NC(=O)Cc1ccncc1)C(=O)N[C@@H](CC(N)=O)C(N)=O ({Acetyl(4-pyridyl)}-FFRPRN-NH2),,
Active,,N=C(N)NCCC[C@H](NC(=O)[C@@H]1CCCN1C(=O)[C@H](CCCNC(=N)N)NC(=O)[C@H](Cc1ccccc1)NC(=O)[C@H](Cc1ccccc1)NC(=O)CCc1cccnc1)C(=O)N[C@@H](CC(N)=O)C(N)=O ({Propanoyl(3-(3-pyridyl))}-FFRPRN-NH2),,
Active,,N=C(N)NCCC[C@H](NC(=O)[C@@H]1CCCN1C(=O)[C@H](CCCNC(=N)N)NC(=O)[C@H](Cc1ccccc1)NC(=O)[C@H](Cc1c[nH]c2ccccc12)NC(=O)CCc1cccnc1)C(=O)N[C@@H](CC(N)=O)C(N)=O ({Propanoyl(3-(3-pyridyl))}-WFRPRN-NH2),,
Active,,N=C(N)NCCC[C@H](NC(=O)[C@@H]1CCCN1C(=O)[C@H](CCCNC(=N)N)NC(=O)[C@H](Cc1ccccc1)NC(=O)[C@H](Cc1cccc2ccccc12)NC(=O)CCc1cccnc1)C(=O)N[C@@H](CC(N)=O)C(N)=O ({Propanoyl(3-(3-pyridyl))}-[1Nal]FRPRN-NH2),,
,Active,CCC[C@H](NC(=O)[C@H](CC(C)C)NC(=O)CCC1CCCCC1)C(=O)N[C@@H](CN)C(=O)N1CCC[C@H]1C(=O)N[C@@H](CCCNC(=N)N)C(=O)N[C@@H](CC(N)=O)C(N)=O ({Propanoyl(3-cHex)}-L[Nva][Dap]PRN-NH2),,
inactive,,N=C(N)NCCC[C@H](NC(=O)[C@@H]1CCCN1C(=O)[C@H](CCCNC(=N)N)NC(=O)[C@H](Cc1ccccc1)NC(=O)[C@H](Cc1ccccc1)NC(=O)c1ccc2ncccc2c1)C(=O)N[C@@H](CC(N)=O)C(N)=O ({Quinoline(6-carbonyl)}-FFRPRN-NH2),,
Active,Active,H-FLFRPRN-NH2,,
